Compound activity deposited in PubChem BioAssay by Johns Hopkins Ion Channel Center.
Sampled rows, rich in hits. Any-hit rate of the full collection: about 3.7%.
KCNK9 inh – KCNK9 potassium channel inhibitors, primary screen, HEK293 cells, thallium flux | FluxOR thallium flux fluorescence; stronger effect = lower value | AID 488922, 2010 | Potassium channel subfamily K member 9 (Homo sapiens), Q9NPC2 | B-score at 10 µM | hit rate 1.2% among 310,000;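 active means ratio B-score over 3 SD below the library mean, with starting fluorescence within 5 SD of its mean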;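 further: negative B-score means less thallium flux so channel inhibition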
KCNQ1 block – inhibitors of human KCNQ1 channel, primary screen, cell-based, thallium flux, high-throughput. CHO-K1 KCNQ1, FluxOR thallium flux fluorescence; stronger effect = higher value. hit rate 1.3% among 310,000. B-score at 10 µM;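 active means compounds whose thallium flux B-score, printed positive for inhibition, exceeds three library SD while starting fluorescence stays within three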;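 further: channel opened by potassium depolarization with thallium stimulus after 20 min compound exposure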
Kir21 inh – inhibitors of mouse Kir2.1 inward-rectifier potassium channel; hit rate 0.85% among 310,000; AID 1672, 2009; Inward rectifier potassium channel 2 (Mus musculus), P35561; HEK293-Kir2.1, FluxOR thallium flux fluorescence; stronger effect = lower value; B-score at 10 µM;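 active means fluorescence ratio B-score at or below minus 3 SD of library scores, with starting-brightness B-score within 2 SD, cut at about -4.2 in these data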;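 further: channel flux triggered by added potassium and thallium sulfate stimulus; B-score of peak minus minimum fluorescence over baseline after thallium stimulus; more negative B-score means stronger Kir2.1 block with less thallium influx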
Target sequence (P35561 whole entry, looked up): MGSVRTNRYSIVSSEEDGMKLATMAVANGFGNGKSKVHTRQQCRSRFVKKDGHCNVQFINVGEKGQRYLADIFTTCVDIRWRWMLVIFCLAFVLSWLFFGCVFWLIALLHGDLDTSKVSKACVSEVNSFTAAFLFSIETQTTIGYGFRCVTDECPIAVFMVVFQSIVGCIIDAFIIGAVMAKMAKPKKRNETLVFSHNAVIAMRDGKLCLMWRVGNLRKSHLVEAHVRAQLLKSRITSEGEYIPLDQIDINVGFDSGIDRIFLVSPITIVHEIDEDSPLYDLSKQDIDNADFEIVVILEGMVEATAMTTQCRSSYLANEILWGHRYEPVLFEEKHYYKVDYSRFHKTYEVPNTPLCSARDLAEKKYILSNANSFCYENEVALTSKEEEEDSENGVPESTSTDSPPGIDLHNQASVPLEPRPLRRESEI
KCNK3 inh – human KCNK3 channel inhibitors, primary screen, CHO cells, FluxOR thallium flux, B-score. AID 602410, 2012. FluxOR fluorescence; stronger effect = lower value. B-score at 10 µM. hit rate 0.84% among 340,000. Potassium channel subfamily K member 3 (Homo sapiens), O14649;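 active means B-score under library mean minus 4 SD, starting fluorescence ratio at most library mean plus 5 SD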;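 further: more negative B-score means stronger inhibition of thallium flux through KCNK3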
hERG rescue – hERG rescue from dofetilide block, primary screen, cell-based, CHO-hERG, FluxOR thallium flux, dofetilide IC70; Voltage-gated inwardly rectifying potassium channel KCNH2 (Homo sapiens), Q12809; dofetilide IC70 present; activation (rescue from dofetilide block), less the hit threshold, % at 10 µM; hit rate 0.51% among 310,000; AID 1511, 2009;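 active means activation above the mean of controls blocked by dofetilide plus 5 SD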;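 further: thallium influx through hERG after potassium depolarization seen as dye fluorescence rise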
KCNQ1 act – potentiators or activators of KCNQ1 channel, primary screen, cell-based, thallium flux, high-throughput | CHO-K1 KCNQ1, thallium flux FluxOR fluorescence; stronger effect = higher value | B-score at 10 µM | hit rate 0.35% among 310,000;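 active means fluorescence ratio B-score, a plate-corrected score, at least three library SD, with initial intensity B-score within 5 SD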
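System: Stable KCNQ1 CHO-K1 line | Incubation: 90 min dye loading and 20 min compound exposure, both at room temperature | Measure: Ratio B score | Medium: Assay buffer for compound exposure, DMSO matched across wells | Compound dosing: Single-concentration screen | Probe or stimulus: K+/Tl+ depolarizing stimulus | Measured by: Kinetic FluxOR fluorescence, 10 s baseline plus 110 s post-stimulus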
KCNK9 inh conf – KCNK9 potassium channel inhibitors, confirmation, HEK293 cells, thallium flux, duplicate | inhibition, % at 10 µM | FluxOR thallium flux fluorescence | shares compounds with KCNK9 inh | hit rate 43% among 4,900;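 active means thallium signal inhibited by more than 5 SD of the compound-free buffer control wells, on both duplicate plates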
Kir21 sel – mouse Kir2.1 channel inhibition, confirmation, selectivity assay for KCNK9 modulator project, cell-based, HEK293, thallium flux; shares compounds with KCNK9 inh; Kir2.1 cells, FluxOR thallium flux fluorescence; inhibition, % at 10 µM; hit rate 4% among 4,900; AID 492993, 2010;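 active means thallium signal drop more than 5 SD beyond the mean of the no-compound control wells, seen in both duplicate plates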;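 further: signal is fluorescence rise after thallium addition divided by baseline fluorescence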
KCNK9 uninduced – thallium flux in non-induced HEK293 cells, confirmation, counter-screen for KCNK9 inhibitor project, cell-based, second counter screen, non-induced KCNK9-HEK293 | FluxOR thallium flux | shares compounds with KCNK9 inh | hit rate 40% among 4,900 | inhibition, % at 10 µM;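 active means thallium signal drop beyond 5 SD of the untreated control mean, on both duplicate plates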
Numbers stand for hits; i = inactive; nt = no result given.

SMILES	KCNK9 inh	KCNQ1 block	Kir21 inh	KCNK3 inh	hERG rescue	KCNQ1 act	KCNK9 inh conf	Kir21 sel	KCNK9 uninduced
O=C(NC(=S)NC1C2CC3CC(C2)CC1C3)C12CC3CC(CC(C3)C1)C2 (centres undefined)	i	i	i	i	i	i	i	i	i
O=C(Cn1nc2n(c1=O)-c1ccccc1SC2)N/N=C/c1cccnc1	i	i	i	i	i	i	nt	nt	nt
COc1cc(Cl)ccc1OCc1cc(C(=O)N2C[C@]3(C)C[C@H]2CC(C)(C)C3)no1	i	i	i	i	i	i	i	i	i
CC1CCN(c2ccc(NC(=S)NC(=O)c3ccco3)cc2)CC1	i	i	i	i	i	i	nt	nt	nt
C=CCC(NCc1ccco1)c1ccc(OC)cc1OC (centres undefined)	i	i	i	nt	i	i	nt	nt	nt
COc1ccc(NS(=O)(=O)c2ccc3c(c2)N(C(C)=O)CCO3)c(OC)c1	i	i	i	i	i	i	nt	nt	nt
Cc1ccc(SCC(=O)OC(C)C(=O)NCc2ccccc2)cc1 (centres undefined)	i	i	i	i	i	i	nt	nt	nt
Cc1ccc(NNC(=O)c2cc(C(C)(C)C)nn2Cc2ccccc2)cc1	i	i	i	i	i	i	nt	nt	nt
COc1cccc(CNC(=O)CNS(=O)(=O)c2ccc(Br)s2)c1	i	i	i	i	i	i	nt	nt	nt
FC(F)(F)c1ccc(CSc2nccn2-c2ccccc2)cc1	i	i	-4.6	i	i	i	i	i	i
O=S(=O)(c1ccccc1)c1cnc(-c2cccnc2)nc1-c1ccccc1	i	i	i	i	i	i	nt	nt	nt
CSc1ccc(CN(C)C(=O)C(Cc2ccccc2)NC(=O)c2ccccc2)cc1 (centres undefined)	i	i	i	i	i	i	nt	nt	nt
CCOC(=O)N1CCN(C(=O)COC(=O)c2cc(Cl)cc(Cl)c2)CC1	nt	nt	nt	i	nt	nt	nt	nt	nt
O=C1CSC(=S)N1N=Cc1ccc(Cl)s1	nt	nt	nt	i	nt	nt	nt	nt	nt
COc1ccc(N2C(=O)CSC23C(=O)N2c4c(cccc43)C(C)=CC2(C)C)cc1 (centres undefined)	-8.65	i	i	i	i	i	i	i	46.0%
O=C(c1ccc2c(c1)OCO2)C1CCCN(C(=O)NCc2ccccc2)C1 (centres undefined)	i	i	i	i	i	i	nt	nt	nt
CCN(CC(=O)NC(=O)NCc1ccccc1)Cc1ccccc1	i	i	i	i	i	i	i	i	26%
Cc1ccc(NC(=O)C(C)OC(=O)/C=C/c2ccccc2)cc1 (centres undefined)	i	i	i	i	i	i	nt	nt	nt
CCOC(=O)c1cnn(-c2ncnc3sc4c(c23)CCC4)c1N	i	i	i	i	i	i	nt	nt	nt
Brc1ccc(N/N=C(/N=Nc2nn[nH]n2)c2ccccc2)cc1	i	12	i	i	i	i	i	i	i
O=C(COc1ccccc1Cl)N(Cc1cccs1)C1CCS(=O)(=O)C1 (centres undefined)	i	i	i	i	i	i	nt	nt	nt
O=C(NNc1cccc(Cl)n1)Nc1ccc(F)cc1	i	i	i	i	i	i	nt	nt	nt
O=C(N=C1SC2CS(=O)(=O)CC2N1c1ccccc1)c1cccc([N+](=O)[O-])c1 (centres undefined)	nt	nt	nt	i	nt	nt	nt	nt	nt
CCCNC(=O)COc1coc(CN2CCN(c3ccccc3F)CC2)cc1=O	i	i	i	i	i	i	nt	nt	nt
Cc1ccc2oc(C(=O)N(Cc3ccc(N(C)C)cc3)CC3CCCO3)c(C)c2c1 (centres undefined)	i	i	i	i	i	i	i	i	i
SMILES	KCNK9 inh	KCNQ1 block	Kir21 inh	KCNK3 inh	hERG rescue	KCNQ1 act	KCNK9 inh conf	Kir21 sel	KCNK9 uninduced
CSc1ccc(C(=O)C2CCCN(C(=O)c3cc(C)n(C)n3)C2)cc1 (centres undefined)	i	i	i	i	i	i	i	i	i
COc1ccc(NC(=O)c2ccco2)cc1NC(=O)c1ccccc1[N+](=O)[O-]	i	i	i	i	i	i	nt	nt	nt
Cc1ccc(-c2[nH]ncc2/C=C(\C#N)C(=O)NC2CCCCC2)cc1	i	i	i	i	i	i	i	i	i
CCC/C(O)=C1\C(=O)CCCC1=NCCc1c(C)[nH]c2ccc(C)cc12	i	i	i	i	i	i	nt	nt	nt
CCOC(=O)C1(Cc2ccccc2C)CCCN(S(=O)(=O)CC)C1 (centres undefined)	i	i	i	i	i	i	nt	nt	nt
CN1CCN(c2ccc(S(=O)(=O)N3CCCCC3)cc2NC(=O)COc2cccc(Cl)c2)CC1	i	i	i	i	i	i	nt	nt	nt
CCCn1c2ccc(C)cc2c2n[nH]c(=S)nc21	i	i	i	i	i	i	nt	nt	nt
CCN(c1ccc(NC(=O)c2ccc(N3CCCC3=O)cc2)cc1)C(C)C	i	i	i	i	i	i	nt	nt	nt
CCOC(=O)C1=C(C)N=c2s/c(=C/c3ccc(OCC(=O)O)cc3)c(=O)n2C1c1ccc(F)cc1 (centres undefined)	i	i	i	i	i	i	nt	nt	nt
COC(=O)c1cc(NC(=O)C(C)c2ccc(CC(C)C)cc2)ccc1O (centres undefined)	i	i	i	i	i	i	i	i	i
CC(C)CCNC(=O)[C@H](CSCc1ccccc1)N1Cc2ccccc2C1=O	i	i	i	i	i	i	i	i	i
CC1(CCc2ccccc2)NC(=O)NC1=O (centres undefined)	nt	nt	nt	i	nt	nt	nt	nt	nt
O=c1c2sccc2nc(SCc2ccc([N+](=O)[O-])cc2)n1Cc1ccccn1	-9.57	i	i	i	i	i	74.0%	i	27.5%
COc1ccccc1OCC(=O)NCCS(=O)(=O)N1CCN(c2ccc(F)cc2)CC1	i	i	i	i	i	i	nt	nt	nt
Cc1cccc(CCNC(=O)c2cccc3c2C(=O)N(C2CCCCC2)C3)c1	i	i	i	i	i	i	nt	nt	nt
Cc1cc(C)nc(N/C(=N\S(=O)(=O)Cc2ccccc2)Nc2ccccc2Br)n1	-9.38	i	i	i	i	i	40.5%	i	i
Cc1ccc(-c2noc(CSc3nnc(Cc4ccccc4)n3-c3cccc(C)c3)n2)cc1	-9.9	i	i	i	i	i	i	i	30%
